Hits are enriched below; roughly 5.8% of the tested compounds scored in any of these assays.
IDH1 R132H inh – blocks human IDH1 R132H reductase activity; diaphorase/resazurin fluorescence, 60 min; O75874; actives 0.18% (n = 70,000); inhibition, % at 10 µM; AID 624101; in the data active = inhibition above about 34%; inconclusive = no clear call, values can overlap the other calls; inactive = below about 11%;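 also: 0% = DMSO and 100% = no enzyme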
Target sequence (O75874 whole entry R132H): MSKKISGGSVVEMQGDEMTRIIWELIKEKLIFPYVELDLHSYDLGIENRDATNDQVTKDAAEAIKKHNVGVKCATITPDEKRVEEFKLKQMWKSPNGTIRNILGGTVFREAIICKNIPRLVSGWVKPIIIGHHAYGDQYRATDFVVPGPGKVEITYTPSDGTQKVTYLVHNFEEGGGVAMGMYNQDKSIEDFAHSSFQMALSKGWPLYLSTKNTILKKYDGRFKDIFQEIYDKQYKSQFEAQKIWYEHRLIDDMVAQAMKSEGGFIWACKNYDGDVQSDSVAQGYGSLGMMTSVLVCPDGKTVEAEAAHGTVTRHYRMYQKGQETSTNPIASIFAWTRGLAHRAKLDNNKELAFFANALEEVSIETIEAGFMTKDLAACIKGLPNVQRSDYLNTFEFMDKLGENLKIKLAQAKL
T cruzi growth-1 – T. cruzi proliferation inhibition; T. cruzi beta-gal in NIH3T3, GalScreen luminescence, 90 h; inhibition, % at 8.34 µM; actives 5.9% (n = 77,000); AID 624255;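 active = mean inhibition above about 93%, with at least 55% of replicates each passing it, limit read from the data, passing the limit was not always enough; inconclusive = only one of those two conditions holds; inactive = neither condition holds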
Pf Dd2 inh – inhibitors of Plasmodium falciparum Dd2 growth; P. falciparum Dd2 growth, SYBR Green, 72 h; hits give low values; activity change, % at 10 µM; actives 2.3% (n = 94,000); in the data active = activity change below about -80%; inconclusive = no clear call, values can overlap the other calls
KDM4C inh – inhibitors of human demethylase GASC-1 KDM4C | Q9H3R0 | GST-KDM4C 2-372, H3K9me3 peptide, LANCE TR-FRET | inhibition, % at 12.5 µM | actives 0.15% (n = 96,000);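 active = mean replicate inhibition above about 25%, with at least 55% of replicates also reaching it, limit read from the data, passing the limit was not always enough; inconclusive = only one of those two conditions met; inactive = neither condition met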
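material = GST-tagged GASC-1 (JMJD2C) catalytic fragment, aa 2-372 | amount = enzyme final amount 10 nM | medium = HEPES buffer, pH 7.5, plus ascorbate | also added = H3K9me3 peptide substrate, Fe(II), 2-oxoglutarate | dosing = single dose | times = 30 min demethylation and 1 h detection at room temperature | detection = LANCE TR-FRET | read-out basis = Fall in 671/618 emission ratio as inhibition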
T cruzi growth-2 – Trypanosoma cruzi proliferation inhibition | T. cruzi beta-gal in NIH3T3, GalScreen luminescence, 90 h | inhibition, % at 8.35 µM | shares compounds with T cruzi growth-1 | AID 651739 | actives 72% (n = 5,600);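 active = mean replicate inhibition above about 95% and at least 55% of replicates individually reaching it, limit read from the data; inconclusive = only one of the two criteria is met; inactive = neither criterion is met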
T cruzi growth-3 – inhibitors of T. cruzi proliferation | shares compounds with T cruzi growth-1 | T. cruzi beta-gal in NIH3T3, GalScreen luminescence, 90 h | inhibition, % at 2.09 µM | actives 21% (n = 5,600) | AID 651740;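 active = mean inhibition above about 95%, with at least 55% of replicates also reaching it, limit read from the data; inconclusive = meets just one of the two conditions; inactive = meets neither condition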;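 also: plate controls were neutral control median for no effect and positive control median for full effect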
NIH3T3 tox – NIH/3T3 (mouse) viability loss; shares compounds with T cruzi growth-1; NIH/3T3 viability, CellTiter-Glo ATP luminescence, 90 h; cytotoxicity (signal decrease), % at 8.35 µM; actives 14% (n = 5,600); AID 651742;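 active = mean signal decrease across replicates above about 35% based on untreated-well scatter, with enough replicates individually passing, limit read from the data; inconclusive = no rule stated though some were filed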;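 also: 0% = median of neutral control wells and 100% = median of positive control wells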
3T3 cytotox 2 – NIH/3T3 (mouse) viability loss; NIH/3T3 viability, CellTiter-Glo ATP luminescence, 90 h; actives 56% (n = 5,600); inhibition, % at 24.9 µM; shares compounds with T cruzi growth-1;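 active = mean loss of cell viability signal at or above a set limit, and enough replicates individually reaching it; inconclusive = meets only the mean limit or only the replicate share; inactive = meets neither condition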;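 also: 0% = median of neutral control wells and 100% = median of positive control wells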
The depositor's hits bear a star.

Screening C[C@@H](NC(=O)C[C@H]1CC[C@H]2[C@@H](COC[C@H](O)CN2C(=O)Nc2cccc(Cl)c2)O1)c1ccccc1 returned T cruzi growth-1 110*, Pf Dd2 inh -42, KDM4C inh 1, T cruzi growth-2 105*, T cruzi growth-3 -1, NIH3T3 tox 10 and 3T3 cytotox 2 46*.
`COc1ccccc1S(=O)(=O)N(C)C[C@H]1Oc2cc(Br)ccc2S(=O)(=O)N([C@@H](C)CO)C[C@H]1C` gave Pf Dd2 inh 5 and KDM4C inh 1.
`C/C=C/c1ccc([C@H]2[C@@H](CO)N3CCCCN(C(=O)Nc4ccc(OC)cc4)C[C@H]23)cc1` gave T cruzi growth-1 inconclusive, Pf Dd2 inh -17, KDM4C inh 0, T cruzi growth-2 85, T cruzi growth-3 10, NIH3T3 tox -1 and 3T3 cytotox 2 90*.
Screening C[C@@H]1CN([C@H](C)CO)S(=O)(=O)c2ccc(C#CC3CC3)cc2O[C@@H]1CN(C)C(=O)c1ccccc1 returned IDH1 R132H inh 0, T cruzi growth-1 inconclusive, Pf Dd2 inh -39, KDM4C inh -2, T cruzi growth-2 106*, T cruzi growth-3 63, NIH3T3 tox 33 and 3T3 cytotox 2 51*.
Screening COc1ccc(CN(C)C[C@@H]2OCCCC[C@H](C)Oc3ccc(NS(=O)(=O)c4ccc(Cl)cc4)cc3C(=O)N([C@@H](C)CO)C[C@H]2C)cc1 returned T cruzi growth-1 inconclusive, Pf Dd2 inh -44, KDM4C inh -1, T cruzi growth-2 100*, T cruzi growth-3 76, NIH3T3 tox 21 and 3T3 cytotox 2 104*.
`COc1cccc(NC(=O)N(C)C[C@@H]2Oc3cc(-c4ccccc4OC)ccc3S(=O)(=O)N([C@@H](C)CO)C[C@H]2C)c1` gave IDH1 R132H inh 0, Pf Dd2 inh -12 and KDM4C inh 2.
`O=C(Nc1cc(F)ccc1F)N1CCCCN2[C@H](CO)[C@H](c3ccc(-c4ccncc4)cc3)[C@H]2C1` gave T cruzi growth-1 101*, Pf Dd2 inh -19, KDM4C inh -1, T cruzi growth-2 111*, T cruzi growth-3 80, NIH3T3 tox 7 and 3T3 cytotox 2 19.
Cc1ccccc1S(=O)(=O)N(C)C[C@@H]1OCc2ccccc2-c2ccccc2C(=O)N([C@H](C)CO)C[C@@H]1C was read as IDH1 R132H inh -5, T cruzi growth-1 inconclusive, Pf Dd2 inh -39, KDM4C inh 3, T cruzi growth-2 83, T cruzi growth-3 16, NIH3T3 tox -9 and 3T3 cytotox 2 16.
`C[C@@H]1CCCCO[C@H](CN(C)Cc2ccc(C(F)(F)F)cc2)[C@@H](C)CN([C@H](C)CO)C(=O)c2cc(NC(=O)Nc3ccccc3)ccc2O1` gave IDH1 R132H inh -1, T cruzi growth-1 96*, Pf Dd2 inh 48, KDM4C inh 0, T cruzi growth-2 98*, T cruzi growth-3 111*, NIH3T3 tox 25 and 3T3 cytotox 2 20.
`C[C@@H]1CN([C@@H](C)CO)C(=O)c2cc(NC(=O)Cc3cn(C)c4ccccc34)ccc2O[C@H]1CN(C)S(=O)(=O)c1ccccc1` gave T cruzi growth-1 39 and Pf Dd2 inh -22.
For O=C(N[C@@H]1CC[C@@H](CCNC(=O)c2ccccc2F)O[C@H]1CO)c1cnccn1 the results were IDH1 R132H inh 0, T cruzi growth-1 -10, Pf Dd2 inh -11 and KDM4C inh 0.
`CO[C@@H]1CN(C)C(=O)c2ccc(NC(=O)C3CCCCC3)cc2OC[C@H](C)N(Cc2cccnc2)C[C@H]1C` gave IDH1 R132H inh 0, T cruzi growth-1 35, Pf Dd2 inh -37 and KDM4C inh 3.
Screening O=C(c1ccccn1)N1CC[C@@H]2[C@@H](CO)Nc3ccc(-c4ccc(F)cc4)cc3[C@@H]21 returned T cruzi growth-1 112*, Pf Dd2 inh 21, KDM4C inh 0, T cruzi growth-2 105*, T cruzi growth-3 80, NIH3T3 tox 7 and 3T3 cytotox 2 16.
C[C@@H](NC(=O)[C@@H]1[C@@H](CO)[C@@H]2Cn3c(cccc3=O)[C@H]1N2Cc1ccccc1)c1ccccc1 was read as T cruzi growth-1 31, Pf Dd2 inh 10 and KDM4C inh -1.
For CN1C(=O)c2cc(NC(=O)Nc3ccc(Cl)cc3)ccc2OC[C@H]2O[C@@H](CC(=O)NCCN3CCCCC3)CC[C@H]21 the results were T cruzi growth-1 -12, Pf Dd2 inh 0 and KDM4C inh 0.
Screening CC(=O)N(C)C[C@@H]1Oc2cc(-c3cccnc3)ccc2S(=O)(=O)N([C@H](C)CO)C[C@@H]1C returned IDH1 R132H inh 0, T cruzi growth-1 -120, Pf Dd2 inh 24 and KDM4C inh 1.
Screening COc1ccccc1S(=O)(=O)N(C)C[C@H]1OCc2cn(nn2)CCCC(=O)N([C@H](C)CO)C[C@H]1C returned T cruzi growth-1 -25, Pf Dd2 inh -7 and KDM4C inh 2.
For CC(C)NC(=O)N(C)C[C@H]1Oc2c(NC(=O)Nc3ccc(C(F)(F)F)cc3)cccc2C(=O)N([C@@H](C)CO)C[C@@H]1C the results were T cruzi growth-1 inconclusive, Pf Dd2 inh -10, KDM4C inh 0, T cruzi growth-2 65, T cruzi growth-3 24, NIH3T3 tox 27 and 3T3 cytotox 2 57*.
C[C@@H]1CN([C@H](C)CO)C(=O)c2cc(/C=C/c3ccccc3)cnc2O[C@H]1CN(C)S(=O)(=O)c1ccccc1F was read as IDH1 R132H inh 0, T cruzi growth-1 109*, Pf Dd2 inh -40, KDM4C inh 0, T cruzi growth-2 113*, T cruzi growth-3 59, NIH3T3 tox -3 and 3T3 cytotox 2 24*.
`COCC(=O)N1CCCCN2[C@@H](CO)[C@H](c3ccc(-c4ccc(OC)cc4)cc3)[C@@H]2C1` gave T cruzi growth-1 104*, Pf Dd2 inh 24, KDM4C inh 0, T cruzi growth-2 72, T cruzi growth-3 52, NIH3T3 tox 18 and 3T3 cytotox 2 19.
